Experimental data gathered from unrelated publications.
Each line is one published result; the experiments were not run side by side.
SLC6A3: Sodium-dependent dopamine transporter (SLC6A3, Homo sapiens, UniProt Q01959)
DRD3: D(3) dopamine receptor (DRD3, Homo sapiens, UniProt P35462)
PDE10A: cAMP and cAMP-inhibited cGMP 3',5'-cyclic phosphodiesterase 10A (PDE10A, Homo sapiens, UniProt Q9Y233)

The inhibition of `CCOC(=O)C12CC1C(n1ccc3c(NC4CC4)nc(C#Cc4ccccc4)nc31)C(O)C2O` (stereo not shown) is reported as -260% (SLC6A3; ligand displacement, radioligand; 10 µM).
The Emax of `Cc1[nH]c(C)c(S(=O)(=O)Nc2ccc(C(F)(F)F)c(Cl)c2)c1C(=O)NCC(F)(F)F` is reported as 98% (DRD3; β-arrestin recruitment, agonist; 90 min).
For `CCOC(=O)[C@@]12C[C@@H]1[C@@H](n1cnc3c(NCCCCCCc4ccccc4)nc(I)nc31)[C@H](O)[C@@H]2O`, the inhibition was 73% (SLC6A3; ligand displacement, radioligand; 10 µM).
The Emax of `Cc1[nH]c(C)c(S(=O)(=O)Nc2ccc(C(C)C)cc2)c1C(=O)N1CCCC1` is reported as 96% (DRD3; β-arrestin recruitment, agonist; 90 min).
The inhibition of `CCOC(=O)C12CC1C(n1ccc3c(NCCCc4ccccc4)nc(C#Cc4ccc(Cl)s4)nc31)C(O)C2O` (stereo not shown) is reported as 61% (SLC6A3; ligand displacement, radioligand; 10 µM).
`c1ccc(-c2cccc(Cc3ccnc4ccccc34)c2)cc1` has an inhibition of 0% (PDE10A; enzyme activity, inhibitor, FP; 0.1 µM).
For `Cc1cc(O)c(-c2ccc([C@@H](C)CN(C)C)cc2)c2c1[nH]c(=O)c1sccc12`, the inhibition was 0.174% (Cyclin-dependent kinase 12 (CDK12, Homo sapiens, UniProt Q9NYV4); enzyme activity, inhibitor; 0.1 µM).
With `OC[C@@]12C[C@@H]1[C@@H](n1cnc3c(NC(C4CCC4)C4CCC4)nc(C#Cc4ccc(Cl)s4)nc31)[C@H](O)[C@@H]2O` the inhibition was 78% (SLC6A3; ligand displacement, radioligand; 10 µM).
For `C1=C/COCc2cc(ccc2OCCN2CCCC2)Nc2nccc(n2)-c2cccc(c2)COC/1`, the remaining binding was 100% (Calcium/calmodulin-dependent protein kinase type IV (CAMK4, Homo sapiens, UniProt Q16566); binding; 0.1 µM).
`COc1ccc2c(Cc3ccc(OC)c(OC)c3)nccc2c1` has an inhibition of 25% (PDE10A; enzyme activity, inhibitor, FP; 0.1 µM).
`CCOC(=O)[C@@]12C[C@@H]1[C@@H](n1cnc3c(NCCCCCc4ccccc4)nc(C#Cc4ccc(Cl)s4)nc31)[C@H](O)[C@@H]2O` has an inhibition of < 5% (SLC6A3; transporter uptake, inhibitor, radiometric; HEK293; 10 µM).
The inhibition of `COc1ccc2nccc(Cc3cccc(-c4ccc(CO)cc4)c3)c2c1` is reported as 0% (PDE10A; enzyme activity, inhibitor, FP; 0.1 µM).
With `CSc1nc(NCCC2CC2)c2ncn([C@H]3[C@H](O)[C@H](O)[C@@H]4C[C@@H]43)c2n1` the inhibition was 16% (SLC6A3; ligand displacement, radioligand; 10 µM).
With `COc1cc2ncnc(Cc3cccc(-c4ccc(C)cc4)c3)c2cc1OC` the inhibition was 78% (PDE10A; enzyme activity, inhibitor, FP; 0.1 µM).
With `CCCCC(=O)Nc1ccc(-c2ccc3ncn(CCC)c(=O)c3c2)cn1` the remaining binding was 86% (Dual specificity protein kinase CLK4 (CLK4, Homo sapiens, UniProt Q9HAZ1); binding, competition with immobilised ligand; 0.5 µM).
The remaining binding of `COc1ccc2oc(-c3ccc4nc(N)oc4c3)c/c(=N\c3ccccc3NC(=O)CCN)c2c1` is reported as 98% (AP2-associated protein kinase 1 (AAK1, Homo sapiens, UniProt Q2M2I8); binding; 1 µM).
For `Cc1[nH]c(C)c(S(=O)(=O)Nc2ccc(C(F)(F)F)c(Br)c2)c1C(=O)N1CCCC1`, the Emax was 91% (DRD3; β-arrestin recruitment, agonist; 90 min).
For `COc1cc2ncnc(Cc3cccc(Cl)c3)c2cc1OC`, the inhibition was 68% (PDE10A; enzyme activity, inhibitor, FP; 0.1 µM).
`Cc1[nH]c(C)c(S(=O)(=O)Nc2ccc(C(F)(F)F)c(Cl)c2)c1C(=O)N1CCCC1` has an Emax of 92% (DRD3; β-arrestin recruitment, agonist; 90 min).
With `CCOC(=O)[C@@]12C[C@@H]1[C@@H](n1cnc3c(Nc4ccccc4)nc(I)nc31)[C@H](O)[C@@H]2O` the inhibition was 32% (SLC6A3; ligand displacement, radioligand; 10 µM).
The Emax of `Cc1[nH]cc(S(=O)(=O)Nc2ccc(C(F)(F)F)c(Cl)c2)c1C(=O)N(C)C` is reported as 83% (DRD3; β-arrestin recruitment, agonist; 90 min).
`COc1ccc2nccc(Cc3cccc(-c4ccc(C(=O)O)cc4)c3)c2c1` gave an inhibition of 11% (PDE10A; enzyme activity, inhibitor, FP; 0.1 µM).
For `Cc1ccc(NS(=O)(=O)c2c(C)[nH]c(C)c2C(=O)N2CCC(F)(F)C2)cc1Cl`, the Emax was 95% (DRD3; β-arrestin recruitment, agonist; 90 min).
`N#C[C@@]12C[C@@H]1[C@@H](n1cnc3c(Nc4ccc(Cl)c(Cl)c4)nc(I)nc31)[C@H](O)[C@@H]2O` has an inhibition of -9% (SLC6A3; ligand displacement, radioligand; 10 µM).
With `COc1cc2ccnc(Cc3ccc4cnn(C)c4c3)c2cc1OC` the inhibition was 69% (PDE10A; enzyme activity, inhibitor, FP; 0.1 µM).
With `Cc1[nH]c(C)c(S(=O)(=O)Nc2ccc(C(F)(F)F)c(Cl)c2)c1C(=O)N1CCC(O)C1` (stereo not shown) the Emax was 89% (DRD3; β-arrestin recruitment, agonist; 90 min).
`COc1cc2ncnc(Cc3cccc(-c4ccncc4)c3)c2cc1OC` gave an inhibition of 57% (PDE10A; enzyme activity, inhibitor, FP; 0.1 µM).
`Cc1[nH]c(C)c(S(=O)(=O)Nc2ccc(Cl)c(Cl)c2Cl)c1C(=O)N1CCC(F)(F)C1` has an Emax of 92% (DRD3; β-arrestin recruitment, agonist; 90 min).
